From publication PMC7337098 (Cell reports, 2020) come the findings set out here.

As a reminder, the Hill coefficient is the slope factor of the fitted curve. What is called EC50 is the midpoint of the concentration-response curve.

Where a name gives a salt, the structure may show the parent alone. Read-outs that look alike come from different tables or passages of the source.

The target of test [1] is T1, P2X3R (Homo sapiens, UniProt P56373).
T1 sequence (P56373 1-397): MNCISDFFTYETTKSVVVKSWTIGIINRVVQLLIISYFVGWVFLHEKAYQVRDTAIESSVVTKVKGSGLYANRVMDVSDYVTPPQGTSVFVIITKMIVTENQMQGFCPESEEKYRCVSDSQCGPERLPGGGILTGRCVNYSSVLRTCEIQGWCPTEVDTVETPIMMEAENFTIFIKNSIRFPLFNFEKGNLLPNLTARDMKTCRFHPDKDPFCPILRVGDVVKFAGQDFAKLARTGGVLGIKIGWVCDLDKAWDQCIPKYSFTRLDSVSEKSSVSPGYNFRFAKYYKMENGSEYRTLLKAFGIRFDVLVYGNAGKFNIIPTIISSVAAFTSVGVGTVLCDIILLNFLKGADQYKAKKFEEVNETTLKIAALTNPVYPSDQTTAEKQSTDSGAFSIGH
The test can be described thus: Calcium FLIPR ATP dose response, P2X3R-stable HEK cells transfected with pcDNA3. Format: cell-based.

Test [2] has as its target T2, P2X3R with TMEM163 (Homo sapiens, UniProt P56373).
T2 sequence (P56373 1-397): T1 sequence (P56373 1-397)
T2 sequence (Q8TC26 1-289 partner): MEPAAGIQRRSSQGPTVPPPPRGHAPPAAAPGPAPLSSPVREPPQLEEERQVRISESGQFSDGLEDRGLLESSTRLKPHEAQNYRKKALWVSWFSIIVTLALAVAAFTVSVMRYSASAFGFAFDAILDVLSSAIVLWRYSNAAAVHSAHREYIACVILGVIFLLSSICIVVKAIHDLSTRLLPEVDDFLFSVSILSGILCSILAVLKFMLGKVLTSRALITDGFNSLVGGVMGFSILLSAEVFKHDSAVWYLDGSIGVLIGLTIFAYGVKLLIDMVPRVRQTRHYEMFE
The test can be described thus: Calcium FLIPR ATP dose response, P2X3R-stable HEK cells transfected with TMEM163. Format: cell-based.

Test [3] addresses T1, P2X3R. The class given is cell-based.
In test [4] the target is T2, P2X3R with TMEM163. Format: cell-based.
Test [5] deals with T1, P2X3R. The class given is cell-based. The conditions noted are these: 100 μM ATP, outside-out patch.
Test [6] concerns the target T2, P2X3R with TMEM163. Format: cell-based. As to conditions: 100 μM ATP, outside-out patch.
The test system of a further test is P2XRs in DRG neurons. The test can be described thus: Whole-cell recording of ATP-evoked currents, primary DRG neurons from WT mice. Format: cell-based. The conditions noted are these: Mus musculus, DRG neuron, read-out: ATP EC50.
The test system of test [7] is P2XRs in TMEM163 KO DRG neurons. Format: cell-based. As to conditions: Mus musculus, DRG neuron, read-out: ATP EC50.
Another test concerns WT mice. The test can be described thus: ATP-evoked freezing behavior after hind paw injection. As to conditions: 3 μmol ATP into hind paw, 4 min after injection, saline 6.7 ± 3.2 s. The class given is in vivo, mouse.
Test [8] concerns endogenous P2 receptors in HEK cells. The test can be described thus: Calcium FLIPR response of HEK cells. Format: cell-based, human. As to conditions: untransfected (Mock) HEK cells.
For the next test, the system named is P2X3R and P2X2R. The test can be described thus: Calcium FLIPR assay, HEK cells stably expressing both P2X3R and P2X2R. The class given is cell-based, human. The conditions noted are these: read-out: α,β-MeATP EC50, HEK cell lines stably expressing both P2X3R and P2X2R.
The subject of test [9] is P2XR in cerebellar granule cells. The class given is cell-based, mouse. The conditions noted are these: TNP-ATP 10 μM co-applied with ATP; untreated 23.55 ± 6.96 pA; n = 3.
The target of the next test is T3, P2X4R (Homo sapiens, UniProt Q99571).
T3 sequence (Q99571 1-388): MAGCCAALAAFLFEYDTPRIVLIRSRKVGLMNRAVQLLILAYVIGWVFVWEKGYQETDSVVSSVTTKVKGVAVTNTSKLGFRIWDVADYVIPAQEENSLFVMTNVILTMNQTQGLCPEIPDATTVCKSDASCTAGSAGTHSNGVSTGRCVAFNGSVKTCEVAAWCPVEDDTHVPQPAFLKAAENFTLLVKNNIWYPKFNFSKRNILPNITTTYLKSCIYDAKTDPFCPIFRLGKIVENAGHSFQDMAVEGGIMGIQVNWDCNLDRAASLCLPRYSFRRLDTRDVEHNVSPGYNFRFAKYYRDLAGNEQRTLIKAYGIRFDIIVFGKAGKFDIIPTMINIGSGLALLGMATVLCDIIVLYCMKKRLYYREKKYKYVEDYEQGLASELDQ
The class given is cell-based. As to conditions: P2X4R alone; 10 μM ivermectin pre-applied 10 s; ATP 1.3 μM; n = 7. Put shortly: (§1)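 Xenopus oocytes (surgically harvested, collagenase-treated) co-injected with 25 pg P2X4R cRNA plus 2 ng TMEM163 cRNA, or 2 ng Neto2 cRNA as the control. TEVC at Vh −30 mV, room temperature, in 90 mM NaCl, 1 mM KCl, 2 mM CaCl2, 10 mM HEPES pH 7.4. […] Mean ± SEM; Student's t test.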

For the next test, the target named is T4, P2X4R with TMEM163 (Homo sapiens, UniProt Q99571).
T4 sequence (Q99571 1-388): T3 sequence (Q99571 1-388)
The class given is cell-based. As to conditions: 10 μM ivermectin pre-applied 10 s, ATP 1.3 μM, n = 7. Put shortly: as §1

Take `Nc1ncnc2c1ncn2[C@@H]1O[C@H](COP(=O)([O-])OP(=O)([O-])OP(=O)([O-])[O-])[C@@H](O)[C@H]1O.[Mg+2].[Mg+2]` [ATP, Adenosine 5′-triphosphate magnesium salt]: the Hill coefficient is recorded as 0.99 ± 0.03 at P2X3R [1]; 0.73 ± 0.04 on P2X3R with TMEM163 [2] (P2X3R with TMEM163, ATP calcium FLIPR dose response); 1.04 ± 0.14 on P2X3R [3] (P2X3R, ATP TEVC dose response); 0.98 ± 0.15 on P2X3R with TMEM163 [4] (P2X3R with TMEM163, ATP TEVC dose response). The EC50 amounted to 1270 ± 110 nM at P2X3R with TMEM163 [2]; 1300 ± 230 nM at P2X3R [3]; 261 ± 27.2 nM at P2X3R with TMEM163 [4] (ATP EC50, 25 pg P2X3R with 2 ng TMEM163, TEVC, 20-min interval); 5920 ± 1170 nM in the test on P2XRs in DRG neurons; 31000 ± 15100 nM in test [7]. In addition, the “mean rise time of ATP-evoked currents” value on P2X3R [5] stood at 0.43 ± 0.042 ms; on P2X3R with TMEM163 [6], 0.50 ± 0.061 ms. Also, in the test with WT mice, the “mean cumulative duration of freezing behaviors” value worked out at 74 ± 7.1 s. Also, the “ATP concentrations at which HEK cells (Mock) responded” value in test [8] is on record as “above 1 μM”.

For the compound `Nc1ncnc2c1ncn2[C@@H]1O[C@H](COP(=O)(O)CP(=O)(O)OP(=O)(O)O)[C@@H](O)[C@H]1O` [α,β-MeATP, α, β-Methyleneadenosine 5′-triphosphate lithium salt], the EC50 in the test with P2X3R and P2X2R was determined as 656 ± 88.7 nM.

`Nc1ncnc2c1ncn2[C@@H]1O[C@H](COP(=O)(O)OP(=O)(O)OP(=O)(O)O)[C@H]2OC3(O[C@H]21)C([N+](=O)[O-])=CC(=[N+]([O-])[O-])C=C3[N+](=O)[O-]` (some centres unmarked) [TNP-ATP, TNP-ATP triethylammonium salt] registered an ATP-evoked current in [9] of 0.53 ± 0.25 pA.

As for ivermectin, the “potentiation of ATP-evoked currents (ratio with and without ivermectin)” value on P2X4R amounted to 3.7 ± 0.5 times; on P2X4R with TMEM163 it was 1.9 ± 0.2 times.
